Tcruzi prolif: inhibitors of T. cruzi proliferation; T. cruzi beta-gal in NIH3T3, GalScreen luminescence, 90 h; inhibition, % at 8.34 µM; 77,000 tested, 5.9% active;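 active means mean inhibition above about 93%, with at least 55% of replicates each passing it, limit read from the data, passing the limit was not always enough; inconclusive means only one of those two conditions holds; inactive means neither condition holds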
IDH1 mut inh: blocks human IDH1 R132H reductase activity | 70,000 tested, 0.18% active | inhibition, % at 10 µM | diaphorase/resazurin fluorescence, 60 min; in the data active means inhibition above about 34%; inconclusive means no clear call, values can overlap the other calls; inactive means below about 11%;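 further: 0% = DMSO and 100% = no enzyme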
Target sequence (O75874 whole entry R132H): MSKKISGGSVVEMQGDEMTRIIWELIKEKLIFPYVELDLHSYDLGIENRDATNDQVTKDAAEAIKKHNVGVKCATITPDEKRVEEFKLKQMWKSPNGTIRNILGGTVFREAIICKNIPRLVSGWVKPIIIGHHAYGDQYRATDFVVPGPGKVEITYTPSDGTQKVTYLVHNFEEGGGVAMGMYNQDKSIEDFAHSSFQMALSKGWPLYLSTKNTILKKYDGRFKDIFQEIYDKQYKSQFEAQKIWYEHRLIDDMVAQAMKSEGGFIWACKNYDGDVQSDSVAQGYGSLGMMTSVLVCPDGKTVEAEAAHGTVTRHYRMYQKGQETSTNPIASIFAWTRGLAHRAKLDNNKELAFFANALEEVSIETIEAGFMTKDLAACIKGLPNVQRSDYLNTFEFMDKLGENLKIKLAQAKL
KDM4C inh: inhibitors of human demethylase GASC-1 KDM4C | GST-KDM4C 2-372, H3K9me3 peptide, LANCE TR-FRET | inhibition, % at 12.5 µM | 96,000 tested, 0.15% active | AID 720574;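 active means mean replicate inhibition above about 25%, with at least 55% of replicates also reaching it, limit read from the data, passing the limit was not always enough; inconclusive means only one of those two conditions met; inactive means neither condition met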
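System: N-terminal GST-fused human GASC-1 (KDM4C) fragment, residues 2-372 / Amount: 10 nM GST-KDM4C in enzyme reaction / Also added: H3K9me3 peptide with Fe(II)/2OG / Times: 30 min demethylation and 1 h detection at room temperature / Signal: LANCE TR-FRET / Read-out basis: Fall in 671/618 emission ratio as inhibition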
Numbers without * were called inactive; ? = inconclusive; / = not tested or not shown. Shown is part of a subset that was picked to be rich in hits.

SMILES | Tcruzi prolif | IDH1 mut inh | KDM4C inh
CN(C)CCCN1C(=O)C(=O)C(C(=O)c2ccco2)C1c1ccc([N+](=O)[O-])cc1 (stereo unspecified) | / | 0 | /
C[C@H](CO)N1C[C@H](C)[C@H](CN(C)C(=O)Nc2ccccc2)OCc2ccccc2-c2ccccc2C1=O | 44 | / | -4
COCC#Cc1ccc2c(c1)O[C@H](CN(C)Cc1ccc(F)cc1)[C@@H](C)CN([C@H](C)CO)S2(=O)=O | 85 | 1 | 1
CCCNC(=O)C[C@H]1C[C@H]2c3cc(N(C)C)ccc3O[C@H]2[C@H](CO)O1 | / | / | 49*
COc1ccc(-c2ccc3c(c2)O[C@H](CN(C)C(=O)c2ccccc2F)[C@H](C)CN([C@H](C)CO)S3(=O)=O)cc1 | 46 | ? | 45*
CC(C)CC#Cc1ccc([C@H]2[C@@H](CO)N3CCCCN(S(=O)(=O)c4ccc(F)cc4)C[C@H]23)cc1 | 63 | / | 26*
COc1cc(OC)c(-c2c(OC)cc(OC)cc2OC)c(OC)c1 | / | 0 | /
CC(NC(=O)Cn1c(-c2nonc2N)nc2ccccc21)c1ccccc1 (stereo unspecified) | / | 0 | /
Cc1nc(SCC(=O)N2c3ccccc3CCc3ccccc32)n[nH]1 | / | 5 | /
CC(=O)c1cccc(NC(=O)CN(C2CCCCC2)S(=O)(=O)c2c(C)cc(C)cc2C)c1 | / | 0 | /
COc1cccc(C#Cc2ccc3c(c2)O[C@H](CN(C)C(=O)c2ccccn2)[C@H](C)CN([C@@H](C)CO)S3(=O)=O)c1 | 116* | / | 1
CC(Oc1ccc(Cl)cc1Cl)C(=O)Nc1cc(Cl)ccc1C(=O)O (stereo unspecified) | / | 0 | /
C[C@@H]1CN([C@@H](C)CO)S(=O)(=O)c2ccc(C3=CCCCC3)cc2O[C@H]1CN(C)C(=O)Cc1ccncc1 | 81 | 58* | -1
C/C=C(\C)CC(/C=C(\C)C(O)C(C)/C=C(\C)C(O)C(C)/C=C/C(O)C/C=C/C(O)C(O)C(=O)O)C(=O)O (stereo unspecified) | / | 0 | /
C[C@@H]1CN([C@@H](C)CO)S(=O)(=O)c2ccc(/C=C/c3ccccc3)cc2O[C@@H]1CN(C)C(=O)c1ccccc1 | 127* | -8 | -1
C=CCN1C(=O)[C@@]2(O[C@@H](CCn3cc(CCO)nn3)[C@H]([Si](C)(C)c3ccc(OC)cc3)[C@H]2C)c2cc(N3C(=O)c4cccc5cccc3c45)ccc21 | / | -1 | /
CO[C@@H]1CN(C)C(=O)c2ccc(NS(=O)(=O)c3ccc(C)cc3)cc2OC[C@@H](C)N(Cc2nccs2)C[C@@H]1C | 45 | 0 | 0
C[C@H](CO)N1C[C@H](C)[C@H](CN(C)Cc2ccccc2)Oc2cc(Br)ccc2S1(=O)=O | 89 | -3 | 1
CC(C)(C)C1CCc2c(sc(NC(=O)COc3ccc(Cl)cc3)c2C(N)=O)C1 (stereo unspecified) | / | 0 | /
COc1ccc(NC(=O)N(C)C[C@@H]2Oc3cc(-c4ccncc4)ccc3S(=O)(=O)N([C@H](C)CO)C[C@@H]2C)cc1 | 17 | 71* | 37*
Cc1ccc(S(=O)(=O)N(C)C[C@@H]2OCCCC[C@H](C)Oc3ccc(NS(=O)(=O)c4ccc(Cl)cc4)cc3C(=O)N([C@H](C)CO)C[C@@H]2C)cc1 | 108* | 0 | -2
O=C(COc1cc(Cl)c(Cl)cc1Cl)Nc1ncn[nH]1 | / | 0 | /
C[C@H](CO)N1C[C@H](C)[C@H](CN(C)Cc2cccc(F)c2)Oc2ncc(C#CCc3ccccc3)cc2C1=O | -74 | 2 | 13
Cc1ccc(Nc2nc(Oc3ccc(OCc4ccccc4)nn3)nc(N(C)C)n2)cc1 | / | 3 | /
C/C=C/c1ccc2c(c1)O[C@@H](CN(C)C(=O)Cc1cccnc1)[C@H](C)CN([C@@H](C)CO)S2(=O)=O | / | 46* | 6
SMILES | Tcruzi prolif | IDH1 mut inh | KDM4C inh
Oc1c(C(Nc2ccccn2)c2cccc(OC3CCCC3)c2)ccc2cccnc12 (stereo unspecified) | / | 1 | /
O=C(COc1ccc2ccccc2c1Br)NCc1cccnc1 | / | 1 | /
C[C@H]1CN([C@@H](C)CO)C(=O)c2cc(C#CCc3ccccc3)cnc2O[C@@H]1CN(C)Cc1ccc(C(=O)O)cc1 | / | 35* | 4
Cc1ccc(NC(=O)C(C)N(c2ccccc2)S(C)(=O)=O)cc1C (stereo unspecified) | / | 0 | /
O=C1C(=O)N(Cc2ccco2)C(c2cccs2)C1C(=O)c1cccs1 (stereo unspecified) | / | 0 | /
C[C@H](CO)N1C[C@H](C)[C@@H](CN(C)C(=O)Cc2ccncc2)Oc2cc(C#Cc3ccccc3F)ccc2S1(=O)=O | / | / | -1
COc1cccc(CN2CCN(C(=S)NCc3ccco3)CC2)c1 | / | 0 | /
C[C@@H](O)C#Cc1ccc2c(c1)O[C@@H](CN(C)Cc1cncnc1)[C@@H](C)CN([C@@H](C)CO)S2(=O)=O | 7 | 34* | 36*
C[C@H](CO)N1C[C@H](C)[C@@H](CN(C)C(=O)Nc2ccc3c(c2)OCO3)OCCCC[C@H](C)Oc2ccc(NC(=O)Nc3ccc(C(F)(F)F)cc3)cc2C1=O | 91 | -1 | -1
C[C@H]1CN([C@@H](C)CO)C(=O)c2cc(C3=CCCC3)cnc2O[C@@H]1CN(C)C(=O)Nc1ccc(C(F)(F)F)cc1 | 82 | / | -2
O=C(COc1ccc([N+](=O)[O-])cc1)Nc1ccccc1N1CCN(C(=O)c2ccc(Cl)cc2)CC1 | / | 1 | /
COc1ccc(S(=O)(=O)Nc2ccc3c(c2)[C@H]2C[C@@H](CC(=O)NCC4CC4)O[C@H](CO)[C@H]2O3)cc1 | 21 | 74* | 44*
COCC#Cc1ccc2c(c1)O[C@@H](CN(C)Cc1cccnc1)[C@@H](C)CN([C@@H](C)CO)S2(=O)=O | 16 | 65* | 44*
C[C@@H]1CN([C@H](C)CO)S(=O)(=O)c2ccc(C#Cc3ccc(F)cc3)cc2O[C@@H]1CN(C)C(=O)NC1CCCCC1 | 78 | / | -1
COc1ccc(C2(CNC(=O)C3COc4ccccc4O3)CCCC2)cc1OC (stereo unspecified) | / | 0 | /
CCc1cccc2c(C#N)cn(CC(=O)NCC3CCCO3)c12 (stereo unspecified) | / | 0 | /
O=S(c1ccccc1)c1ccc2nnnn2n1 (stereo unspecified) | / | 62* | /
C[C@H]1CN([C@@H](C)CO)C(=O)Cc2cc(NC(=O)Cc3cn(C)c4ccccc34)ccc2O[C@@H]1CN(C)Cc1ccc(C(=O)Nc2ccccc2N)cc1 | 84 | / | -1
CO[C@@H]1CN(C)C(=O)c2ccc(NS(=O)(=O)c3cccc(Cl)c3)cc2OC[C@@H](C)NC[C@H]1C | 14 | 0 | 1
COCCNC(=O)C[C@H]1C[C@H]2c3cc(NC(=O)c4ccc5c(c4)OCO5)ccc3O[C@H]2[C@@H](CO)O1 | / | 16 | 54*
CCC(=O)N(C)C[C@H]1Oc2cc(C#CCC(C)C)ccc2S(=O)(=O)N([C@@H](C)CO)C[C@@H]1C | 87 | 0 | -4
CCCNC(=O)C[C@H]1C[C@@H]2c3cc(N(C)C)ccc3O[C@@H]2[C@@H](CO)O1 | 35 | -10 | 31*
COc1ccc(-c2ccc3n(c2=O)C[C@H]2[C@H](CO)[C@@H](C(=O)Nc4ccccc4)N(C)[C@@H]32)cc1 | / | / | 6
N#CCSc1nnc(-c2ncc(C(F)(F)F)cc2Cl)n1-c1ccc(Cl)cc1 | / | -1 | /
C[C@@H]1CN([C@H](C)CO)S(=O)(=O)c2ccc(C#CCN(C)C)cc2O[C@@H]1CN(C)C(=O)C1CCC1 | 72 | / | 4

From PubChem
